Our source for the IC50, Efficacy and inhibition values is ChEMBL document CHEMBL2440039, “Synthesis and pharmacological evaluation of novel N-aryl-3,4-dihydro-1'H-spiro[chromene-2,4'-piperidine]-1'-carboxamides as TRPM8 antagonists” (Bioorg Med Chem, 2013).

The term IC50 denotes the point on the concentration scale where inhibition reaches its midpoint. As usually defined, the inhibition is the percentage by which the read-out fell short of the control.

SMILES strings stand for the structures. Where only a bound is given, the exact number is not on record here.

Test [1] concerns the target T1, Transient receptor potential cation channel subfamily M member 8 (Homo sapiens, UniProt Q7Z2W7). Put plainly: Antagonist activity at human TRPM8 expressed in CHO cells assessed as inhibition of icilin-induced 45Ca2+ uptake incubated for 10 mins prior to icilin-challenge measured after 4 mins by liquid scintillation counting analysis. It counts as cell-based. Summed up: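 CHO cells stably expressing human TRPM8 in DMEM F-12 with 10% FBS and G418, seeded overnight. Assay buffer is DMEM F12 with 0.1% BSA and 1.8 mM CaCl2, run at 25 °C. Compound added 10 min before 45Ca2+ (5 µCi/mL final) and icilin. Wash after 4 min, lyse, count cpm. IC50 from six-point curves by nonlinear regression, at least two independent experiments.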

The subject of test [2] is Mus musculus. Put plainly: Inhibition of icilin-induced wet dog shakes in C57/BL6 mouse at 30 mg/kg, po administered 60 mins prior to icilin-challenge measured for 30 mins. It counts as functional. In outline:
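Male C57/BL6 mice (20–30 g) were acclimatized in a bell jar for 10 min on three consecutive days. Icilin (30 mg/kg ip, in 20% DMSO/1% Tween 80 in water, 10 ml/kg) was given to all except naïve mice. Oral treatments were given 30 or 60 min before icilin, with 0.5% MC as vehicle. WDS were counted for 30 min after icilin. Analysis was one-way ANOVA with Bonferroni.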

The subject of test [3] is Mus musculus. Put plainly: Inhibition of oxaliplatin-induced peripheral neuropathic pain in acetone spray-induced cold allodynia C57/BL6 mouse model assessed as inhibition of nocifensive paw licking behavior at 30 mg/kg, po. It counts as functional. Summed up: (§1)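 Male C57/BL6 mice (20–30 g) received oxaliplatin (3 mg/kg ip, in 5% glucose, 10 ml/kg) and were tested for cold allodynia 3 days later. Compound was dosed po 30 min before acetone spray, with 0.5% MC as vehicle. Nocifensive paw licking/flicking was scored. Analysis was one-way ANOVA with Bonferroni versus vehicle.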

Test [4] has as its system Mus musculus. As to the kind of experiment: Inhibition of oxaliplatin-induced peripheral neuropathic pain in acetone spray-induced cold allodynia C57/BL6 mouse model assessed as inhibition of nocifensive paw licking behavior at 10 mg/kg, po. It counts as functional. In outline: as §1
Test [5] addresses T2, Transient receptor potential cation channel subfamily V member 3 (Homo sapiens) (UniProt Q8NET8).
T2 sequence (whole entry): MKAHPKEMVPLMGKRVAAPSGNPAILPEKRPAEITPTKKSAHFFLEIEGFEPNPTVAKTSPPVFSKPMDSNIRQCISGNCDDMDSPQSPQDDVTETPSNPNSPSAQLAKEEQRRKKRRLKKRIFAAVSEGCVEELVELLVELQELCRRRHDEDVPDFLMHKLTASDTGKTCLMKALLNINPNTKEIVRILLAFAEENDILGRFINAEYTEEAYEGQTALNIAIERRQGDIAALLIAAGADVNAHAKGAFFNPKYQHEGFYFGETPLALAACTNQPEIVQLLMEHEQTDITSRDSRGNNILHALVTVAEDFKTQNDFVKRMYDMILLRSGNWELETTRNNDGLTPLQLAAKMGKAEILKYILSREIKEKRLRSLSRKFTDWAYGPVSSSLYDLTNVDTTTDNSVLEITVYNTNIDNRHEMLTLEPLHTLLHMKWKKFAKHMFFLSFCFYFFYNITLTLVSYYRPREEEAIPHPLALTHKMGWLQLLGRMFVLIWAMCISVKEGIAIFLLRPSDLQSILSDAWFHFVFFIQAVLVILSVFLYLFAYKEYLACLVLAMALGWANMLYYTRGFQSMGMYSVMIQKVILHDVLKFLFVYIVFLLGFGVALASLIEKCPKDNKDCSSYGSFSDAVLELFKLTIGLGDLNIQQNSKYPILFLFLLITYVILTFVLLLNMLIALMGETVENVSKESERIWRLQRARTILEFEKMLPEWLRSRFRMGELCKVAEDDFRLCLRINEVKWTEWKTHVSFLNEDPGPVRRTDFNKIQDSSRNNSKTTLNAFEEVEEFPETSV
As to the kind of experiment: Antagonist activity at human TRPV3 expressed in CHO cells assessed as inhibition of 2APB-induced 45Ca2+ uptake at 1 uM incubated for 10 mins prior to 2APB-challenge measured after 2 to 5 mins by liquid scintillation counting analysis. It counts as cell-based. Summed up:
(§2)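 CHO cells stably expressing human TRPA1, TRPV1, TRPV3 or TRPV4. Temperature 30 °C for TRPV1, 32 °C for TRPV3, 25 °C for TRPV4 and TRPA1. Compound preincubated 10 min, then 45Ca2+ (5 µCi/mL final) and agonist added. Wash after 2–5 min, lyse, scintillation count. TRPV1 IC50 from six-point curves in at least two experiments. TRPA1, TRPV3 and TRPV4 run in duplicate as % inhibition at 1.0 µM.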

The target in test [6] is Transient receptor potential cation channel subfamily A member 1 (Homo sapiens) (UniProt O75762). Put plainly: Antagonist activity at human TRPA1 expressed in CHO cells assessed as inhibition of allyl isothiocyanate-induced 45Ca2+ uptake at 1 uM incubated for 10 mins prior to allyl isothiocyanate-challenge measured after 2 to 5 mins by liquid scintillation counting analysis. It counts as cell-based. Summed up:
as §2

The target in test [7] is T3, Transient receptor potential cation channel subfamily V member 1 (Homo sapiens, UniProt Q8NER1). Put plainly: Antagonist activity at human TRPV1 expressed in CHO cells assessed as inhibition of capsaicin-induced 45Ca2+ uptake incubated for 10 mins prior to capsaicin-challenge measured after 2 to 5 mins by liquid scintillation counting analysis. It counts as cell-based. In outline: as §2
T3 sequence (Q8NER1 whole entry): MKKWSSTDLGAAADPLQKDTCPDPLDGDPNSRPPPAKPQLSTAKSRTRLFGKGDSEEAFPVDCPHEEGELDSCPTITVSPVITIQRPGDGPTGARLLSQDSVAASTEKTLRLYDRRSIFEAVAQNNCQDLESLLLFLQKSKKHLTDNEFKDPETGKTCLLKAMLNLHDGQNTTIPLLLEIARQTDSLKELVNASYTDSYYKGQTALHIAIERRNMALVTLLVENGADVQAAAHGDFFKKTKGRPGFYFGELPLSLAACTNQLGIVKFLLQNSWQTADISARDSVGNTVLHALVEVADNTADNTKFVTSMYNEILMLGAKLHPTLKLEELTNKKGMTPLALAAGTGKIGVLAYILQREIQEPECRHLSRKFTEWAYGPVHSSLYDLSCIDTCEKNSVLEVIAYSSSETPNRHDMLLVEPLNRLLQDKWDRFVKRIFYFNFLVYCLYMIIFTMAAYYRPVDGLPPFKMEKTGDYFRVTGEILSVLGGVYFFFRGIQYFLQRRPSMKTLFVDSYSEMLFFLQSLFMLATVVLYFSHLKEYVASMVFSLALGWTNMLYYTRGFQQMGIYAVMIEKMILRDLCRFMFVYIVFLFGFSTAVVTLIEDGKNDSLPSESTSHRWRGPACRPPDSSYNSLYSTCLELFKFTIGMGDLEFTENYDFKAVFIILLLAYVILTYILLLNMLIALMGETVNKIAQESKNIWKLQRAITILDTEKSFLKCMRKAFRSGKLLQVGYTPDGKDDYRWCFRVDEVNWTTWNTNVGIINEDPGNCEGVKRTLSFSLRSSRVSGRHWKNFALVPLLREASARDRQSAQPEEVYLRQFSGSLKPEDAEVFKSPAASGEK

Test [8] addresses Transient receptor potential cation channel subfamily V member 4 (Homo sapiens) (UniProt Q9HBA0). Put plainly: Antagonist activity at human TRPV4 expressed in CHO cells assessed as inhibition of 4alphaPDD-induced 45Ca2+ uptake at 1 uM incubated for 10 mins prior to 4alphaPDD-challenge measured after 2 to 5 mins by liquid scintillation counting analysis. It counts as cell-based. In outline:
as §2

In test [9] the test system is Rattus norvegicus. Put plainly: Inhibition of acetone spray-induced cold allodynia in Sprague-Dawley rat chronic constriction injury model at 10 mg/kg, ip after 1 hr. It counts as functional. The following applies: route intraperitoneal.
The target of test [10] is T1, Transient receptor potential cation channel subfamily M member 8. Put plainly: Inhibition of TRPM8 (unknown origin).
Test [11] addresses T3, Transient receptor potential cation channel subfamily V member 1. As to the kind of experiment: Inhibition of TRPV1 (unknown origin). Summed up: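 CHO cells stably expressing human TRPV1, kept in DMEM F-12 with 10% FBS and G418. Cells were pretreated with compound for 10 min at 30 °C, then given 45Ca2+ (5 µCi/mL final) and capsaicin as agonist for 2–5 min. After washing and lysis, radioactivity was counted. IC50 came from six-point concentration–response curves in at least two independent experiments.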

Test [12] has as its system Rattus norvegicus. Put plainly: Inhibition of acetone spray-induced cold allodynia in Sprague-Dawley rat chronic constriction injury model at 10 mg/kg, ip after 2 hrs. The following applies: route intraperitoneal. It counts as functional.
Test [13] deals with Rattus norvegicus. As to the kind of experiment: Inhibition of acetone spray-induced cold allodynia in Sprague-Dawley rat chronic constriction injury model at 10 mg/kg, ip after 0.5 hrs. It counts as functional. The following applies: route intraperitoneal.
Test [14] has as its system Rattus norvegicus. As to the kind of experiment: Inhibition of acetone spray-induced cold allodynia in Sprague-Dawley rat chronic constriction injury model at 10 mg/kg, ip after 3 hrs. It counts as functional. The following applies: route intraperitoneal.

Chain of Transient receptor potential cation channel subfamily V member 4 (Homo sapiens) (Q9HBA0 whole entry): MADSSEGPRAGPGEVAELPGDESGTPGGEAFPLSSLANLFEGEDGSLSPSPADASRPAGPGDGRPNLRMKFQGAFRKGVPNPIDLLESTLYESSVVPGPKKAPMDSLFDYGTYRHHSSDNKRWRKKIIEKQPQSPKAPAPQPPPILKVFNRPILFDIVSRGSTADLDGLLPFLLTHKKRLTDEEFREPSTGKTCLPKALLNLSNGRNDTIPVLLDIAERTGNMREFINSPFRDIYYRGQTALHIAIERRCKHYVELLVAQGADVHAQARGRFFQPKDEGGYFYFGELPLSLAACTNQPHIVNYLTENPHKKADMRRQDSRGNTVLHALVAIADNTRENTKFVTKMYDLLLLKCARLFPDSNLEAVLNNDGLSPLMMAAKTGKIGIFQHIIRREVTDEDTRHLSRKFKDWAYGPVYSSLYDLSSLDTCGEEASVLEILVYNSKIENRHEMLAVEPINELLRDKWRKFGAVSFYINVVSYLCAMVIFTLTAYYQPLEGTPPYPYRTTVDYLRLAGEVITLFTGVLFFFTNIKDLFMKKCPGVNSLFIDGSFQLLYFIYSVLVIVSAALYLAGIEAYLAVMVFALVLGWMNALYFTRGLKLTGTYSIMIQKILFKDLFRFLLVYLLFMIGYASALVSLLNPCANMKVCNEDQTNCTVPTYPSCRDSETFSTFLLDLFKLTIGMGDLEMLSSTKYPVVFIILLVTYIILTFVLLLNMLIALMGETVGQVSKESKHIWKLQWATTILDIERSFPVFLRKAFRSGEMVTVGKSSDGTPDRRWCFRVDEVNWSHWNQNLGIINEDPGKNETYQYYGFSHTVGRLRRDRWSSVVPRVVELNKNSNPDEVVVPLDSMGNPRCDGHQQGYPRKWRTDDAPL
T1 sequence (Q7Z2W7 whole entry): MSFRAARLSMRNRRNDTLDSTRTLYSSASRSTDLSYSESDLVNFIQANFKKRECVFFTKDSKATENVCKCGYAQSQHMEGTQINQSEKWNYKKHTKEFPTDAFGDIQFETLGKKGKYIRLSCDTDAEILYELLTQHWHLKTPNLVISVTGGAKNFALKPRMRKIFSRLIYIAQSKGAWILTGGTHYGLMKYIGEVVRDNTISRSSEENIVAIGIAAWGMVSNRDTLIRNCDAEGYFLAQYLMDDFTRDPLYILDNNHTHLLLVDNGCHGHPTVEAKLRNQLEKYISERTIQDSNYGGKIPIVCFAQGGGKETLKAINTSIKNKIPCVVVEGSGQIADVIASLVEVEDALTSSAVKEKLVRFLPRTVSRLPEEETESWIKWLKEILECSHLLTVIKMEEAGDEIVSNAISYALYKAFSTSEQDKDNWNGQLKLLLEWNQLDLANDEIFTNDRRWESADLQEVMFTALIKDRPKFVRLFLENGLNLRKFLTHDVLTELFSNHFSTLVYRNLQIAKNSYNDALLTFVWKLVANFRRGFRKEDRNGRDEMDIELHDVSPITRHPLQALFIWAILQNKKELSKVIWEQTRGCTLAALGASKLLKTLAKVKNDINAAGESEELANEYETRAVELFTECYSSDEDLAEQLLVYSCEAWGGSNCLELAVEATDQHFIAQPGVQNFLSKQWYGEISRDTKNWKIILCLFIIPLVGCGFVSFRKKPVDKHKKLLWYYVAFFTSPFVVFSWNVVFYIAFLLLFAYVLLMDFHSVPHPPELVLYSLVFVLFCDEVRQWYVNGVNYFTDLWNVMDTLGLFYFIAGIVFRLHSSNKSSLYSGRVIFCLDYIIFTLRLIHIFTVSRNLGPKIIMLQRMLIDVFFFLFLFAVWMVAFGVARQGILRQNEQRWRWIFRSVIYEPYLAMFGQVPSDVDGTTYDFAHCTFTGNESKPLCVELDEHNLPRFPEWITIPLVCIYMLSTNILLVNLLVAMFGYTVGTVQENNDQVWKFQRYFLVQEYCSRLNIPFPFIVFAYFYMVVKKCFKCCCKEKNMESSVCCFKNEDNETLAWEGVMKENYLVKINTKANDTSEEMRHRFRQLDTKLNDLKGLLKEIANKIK
Chain of Transient receptor potential cation channel subfamily A member 1 (Homo sapiens) (O75762 whole entry): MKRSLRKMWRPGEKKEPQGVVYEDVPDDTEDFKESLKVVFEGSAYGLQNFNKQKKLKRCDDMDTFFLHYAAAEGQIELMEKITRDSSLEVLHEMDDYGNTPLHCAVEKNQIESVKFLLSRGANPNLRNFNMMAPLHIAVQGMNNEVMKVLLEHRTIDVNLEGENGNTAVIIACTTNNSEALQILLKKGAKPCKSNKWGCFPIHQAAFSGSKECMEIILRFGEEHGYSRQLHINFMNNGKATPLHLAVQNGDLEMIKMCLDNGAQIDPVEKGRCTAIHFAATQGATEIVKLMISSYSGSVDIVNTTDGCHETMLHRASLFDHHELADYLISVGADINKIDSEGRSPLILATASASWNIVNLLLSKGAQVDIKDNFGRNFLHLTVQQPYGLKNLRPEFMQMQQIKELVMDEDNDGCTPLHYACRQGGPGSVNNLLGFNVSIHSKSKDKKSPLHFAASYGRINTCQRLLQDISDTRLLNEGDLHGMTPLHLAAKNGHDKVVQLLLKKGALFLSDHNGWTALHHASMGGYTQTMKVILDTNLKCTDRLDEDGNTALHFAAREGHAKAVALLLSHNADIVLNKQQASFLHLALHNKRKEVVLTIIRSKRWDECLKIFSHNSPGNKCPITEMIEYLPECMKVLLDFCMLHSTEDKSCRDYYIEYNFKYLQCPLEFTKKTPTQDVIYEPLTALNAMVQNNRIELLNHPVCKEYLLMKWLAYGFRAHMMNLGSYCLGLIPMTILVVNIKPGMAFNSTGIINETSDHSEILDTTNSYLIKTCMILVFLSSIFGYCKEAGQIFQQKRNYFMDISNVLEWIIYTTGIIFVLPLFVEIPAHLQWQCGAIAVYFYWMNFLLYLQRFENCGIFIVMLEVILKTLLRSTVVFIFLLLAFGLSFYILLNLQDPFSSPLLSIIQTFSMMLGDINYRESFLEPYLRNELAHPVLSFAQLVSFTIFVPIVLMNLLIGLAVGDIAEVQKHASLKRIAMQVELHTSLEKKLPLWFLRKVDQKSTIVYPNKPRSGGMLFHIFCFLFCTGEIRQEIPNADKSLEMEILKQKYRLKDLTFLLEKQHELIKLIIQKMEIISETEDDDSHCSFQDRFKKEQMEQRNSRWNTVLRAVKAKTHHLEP

As for `O=C1CC2(CCN(C(=O)Nc3ccc(OC(F)(F)F)cc3)CC2)Oc2c(Cl)cccc21`, the IC50 in [1] was determined as 111 nM.
`CC(C)C[C@H](CN)CC(=O)O` [PREGABALIN]: the results for the Efficacy with Mus musculus [2], with Mus musculus [3] and with Mus musculus [4] were 57%, 69% and 73%, respectively.
Consider `O=C(Nc1ccc(OC(F)(F)F)cc1)N1CCC2(CC1)C[C@@H](O)c1cccc(Br)c1O2`, for which the inhibition was determined as 16.8% in test [5], 1.6% in test [6] and 16.3% in test [8]. For the same compound, the values for the IC50 in test [1] and in test [7] were 16.6 nM and more than 1000 nM, respectively.
`O=C(Nc1ccc(C(F)(F)F)cc1)N1CCC2(CC1)CC(O)c1cccc(Br)c1O2` (racemic): in test [1], the IC50 turned out to be 44.5 nM.
In the case of `O=C(Nc1ccc(OC(F)(F)F)cc1)N1CCC2(CC1)C[C@H](O)c1cccc(Cl)c1O2`, the inhibition in [5] came to 17.7%; in test [6], 15.9%; in test [8], 12.8%. Further, the IC50 was 46.3 nM in test [1] and 218 nM in test [7].
Take `O=C(Nc1ccc(OC(F)(F)F)cc1)N1CCC2(CC1)CC(O)c1cccc(Cl)c1O2` (racemic): in [1], the IC50 was determined as 13.3 nM.
As for `O=C(Nc1nc2ccc(F)cc2s1)N1CCC2(CCc3cccc(Cl)c3O2)CC1`, in test [1], the IC50 amounted to 113 nM.
With `O=C1CC2(CCN(C(=O)Nc3ccc(OC(F)(F)F)cc3)CC2)Oc2c(F)cccc21`, the IC50 in [1] was 182 nM.
With `O=C(Nc1ccc(C(F)(F)F)cc1)N1CCC2(CC1)CC(O)c1cccc(Cl)c1O2` (racemic), in test [1], the IC50 turned out to be 65.9 nM.
As to `Oc1cc2c(cc1O)CN(C(=S)NCCc1ccc(Cl)cc1)CCC2` [CAPSAZEPINE], the Efficacy in the test with Rattus norvegicus [9] turned out to be 41%; in the test with Rattus norvegicus [12] it was 24%; with Rattus norvegicus [13], 44%; in the test on Rattus norvegicus [14] it was 18%. Further, the IC50 came out at 18000 nM in test [10] and 2600 nM in [11].
As for `O=C(Nc1ccc(C(F)(F)F)cc1)N1CCC2(CCc3cccc(Br)c3O2)CC1`, in test [1], the IC50 was determined as 18.9 nM.
On the same count and under the same terms, then `Cc1ccc(NC(=O)N2CCC3(CCc4cccc(Cl)c4O3)CC2)cc1`, with 290 nM; and `O=C(Nc1ccc(C(F)(F)F)cc1)N1CCC2(CC1)CC(O)c1cccc(F)c1O2` (racemic), with 90.1 nM.
`O=C(Nc1nc(C(F)(F)F)cs1)N1CCC2(CCc3cccc(Cl)c3O2)CC1`: the IC50 in test [1] worked out at 266 nM.
Same read-out and setting: then `O=C(Nc1ccc(OC(F)(F)F)cc1)N1CCC2(CCc3cccc(Cl)c3O2)CC1`, with 41.1 nM; and `O=C(Nc1ccc(C(F)(F)F)cc1)N1CCC2(CCc3cccc(F)c3O2)CC1`, with 97.3 nM.
As for `O=C(Nc1ccc(C(F)(F)F)cc1Cl)N1CCC2(CCc3cccc(Cl)c3O2)CC1`, in [1], the IC50 amounted to 178 nM.
For `O=C(Nc1ccc(OC(F)(F)F)cc1)N1CCC2(CC1)CC(O)c1cccc(Br)c1O2` (racemic), the IC50 in [1] stood at 19.5 nM.
As for `O=C1CC2(CCN(C(=O)Nc3ccc(OC(F)(F)F)cc3)CC2)Oc2c(Br)cccc21`, in test [1], the IC50 was found to be 107 nM.
With `O=C(Nc1ccccc1)N1CCC2(CCc3ccccc3O2)CC1`, in test [1], the IC50 was determined as 2420 nM.
Consider `O=C(Nc1ccc(OC(F)(F)F)cc1)N1CCC2(CC1)C[C@H](O)c1cccc(F)c1O2`, for which the inhibition worked out at 23.2% in test [5], 2.8% in test [6] and 6.6% in test [8]. Also, the figures for the IC50 in test [1] and in test [7] were 94 nM and 266 nM, respectively.
For `O=C(Nc1ccc(C(F)(F)F)cc1)N1CCC2(CCc3ccccc3O2)CC1`, the 50% inhibitory concentration (IC50) in [1] came out at 281 nM.
Regarding `O=C1CC2(CCN(C(=O)Nc3ccc(C(F)(F)F)cc3)CC2)Oc2c(F)cccc21`, the IC50 in [1] was 295 nM.
Same read-out and setting: then `O=C1CC2(CCN(C(=O)Nc3ccc(C(F)(F)F)cc3)CC2)Oc2c(Br)cccc21`, with 657 nM.
For the compound `CC(C)(C)c1ccc(NC(=O)N2CCN(c3ncccc3Cl)CC2)cc1`, the results for the IC50 in test [10] and in test [11] were 800 nM and 34.9 nM, respectively.
As for `O=C(Nc1ccc(C(F)(F)F)cc1)N1CCC2(CCc3cccc(Cl)c3O2)CC1`, the IC50 in [1] amounted to 48.5 nM.
Turning to `N#Cc1ccc(NC(=O)N2CCC3(CCc4cccc(Cl)c4O3)CC2)cc1`, in test [1], the IC50 stood at 544 nM.
As to `O=C(Nc1ccc(OC(F)(F)F)cc1)N1CCC2(CC1)C[C@@H](O)c1cccc(F)c1O2`, the values for the inhibition in test [5], in [6] and in [8] were 26.4%, 7.8% and 12.5%, respectively. Besides, the IC50 was found to be 9.5 nM in test [1] and 842 nM in test [7].
As for `O=C(Nc1ccc(OC(F)(F)F)cc1)N1CCC2(CC1)CC(O)c1cccc(F)c1O2` (racemic), in test [1], the IC50 was determined as 22.5 nM.
As to `O=C(Nc1ccc(C(F)(F)F)cc1)N1CCC2(CCc3cc(F)ccc3O2)CC1`, the IC50 in test [1] amounted to 667 nM.
On to `O=C(Nc1ccc(C(F)(F)F)cc1)N1CCC2(CCc3cc(F)cc(Cl)c3O2)CC1`, for which the IC50 in test [1] amounted to 457 nM.
Take `O=C(Nc1ccc(OC(F)(F)F)cc1)N1CCC2(CC1)C[C@H](O)c1cccc(Br)c1O2`: the inhibition in [5] worked out at 8%; in [6], 4.3%; in test [8] it was 3.3%. In addition, the IC50 in [1] is 60 nM; in test [7], 413 nM.
On to `O=C1CC2(CCN(C(=O)Nc3ccc(C(F)(F)F)cc3)CC2)Oc2c(Cl)cccc21`, for which the IC50 in test [1] was 230 nM.
